According to ChEMBL document CHEMBL1687708, “Efficacy of oritavancin in a murine model of Bacillus anthracis spore inhalation anthrax” (Antimicrob Agents Chemother, 2008):
Converted amounts (≈) assume the structure as drawn.

Legend:
Type in all cases: functional
[1] = tested on: Bacillus cereus; assay: Antimicrobial activity against Bacillus cereus ATCC 4342 by broth microdilution method
Outline: (§1)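 B. cereus ATCC 4342 went through stepwise selection for 20 cycles in cation-adjusted Mueller-Hinton broth with doubling drug dilutions. Each cycle was seeded from the previous day's 0.5× MIC wells, in two independent rounds per drug. Selectants showing a fourfold or greater MIC rise were passaged 5 days without drug. Their MICs were then read alongside the parent strain. Oritavancin assays carried 0.002% polysorbate 80 throughout.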

[2] = tested on: Bacillus cereus; assay: Antimicrobial activity against Bacillus cereus ATCC 4342 selected after 20 daily cycles of drug selection followed by 5 days of nonselective growth by broth microdilution method; conditions: ATCC 4342, 120 h; outline: as §1
[3] = tested on: Bacillus cereus; assay: Ratio of MIC for Bacillus cereus ATCC 4342 selected after 20 daily cycles of drug selection followed by 5 days of nonselective growth to MIC for Bacillus cereus ATCC 4342; outline: as §1

Row | SMILES | MIC [1] | MIC [2] | Ratio [3]
1 | CC1(C)S[C@@H]2[C@H](NC(=O)Cc3ccccc3)C(=O)N2[C@H]1C(=O)O [PENICILLIN G] | 0.008 µg/mL (≈ 0.0239 µM) | > 0.06 µg/mL | >8
2 | CO[C@H]1/C=C/O[C@@]2(C)Oc3c(C)c(O)c4c(O)c(c(/C=N/N5CCN(C)CC5)c(O)c4c3C2=O)NC(=O)/C(C)=C\C=C\[C@H](C)[C@H](O)[C@@H](C)[C@@H](O)[C@@H](C)[C@H](OC(C)=O)[C@@H]1C [RIFAMPIN] | 0.03 µg/mL (≈ 0.0365 µM) | 0.25 µg/mL (≈ 0.304 µM) | 8
